Measurements: ChEMBL document CHEMBL4184143 (J Med Chem, 2017)

Key:
HBL-100 = experiment: Cytotoxicity against human HBL100 cells assessed as cell growth inhibition after 4 days by WST-8 assay; assay type: functional, cell-based; conditions: HBL-100, 96 h
Summary of the method: (§1)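 Breast cancer cells were seeded at 3,000 cells/well, treated with serially diluted compound in medium and cultured for 4 days. Growth was read by WST-8 (10% v/v final, 1–3 h) at 450 nm. Readings were normalized to DMSO-treated cells, and IC50 was obtained by nonlinear regression.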

MV4-11 [1] = experiment: Antitumor activity against human MV4-11 cells xenografted in SCID mouse assessed as tumor growth inhibition at 50 mg/kg, po qd measured 2 to 3 times weekly during treatment and once weekly post dose; assay type: functional; conditions: MV4-11, po, read-out: TGI
Summary of the method: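 At ~100 mm3, mice were randomized to treatment or vehicle control. Tumors were measured by electronic calipers. Animals were checked daily for signs of toxicity and weighed 2–3 times weekly on treatment, then at least weekly afterwards.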

[2] = target: ATPase family AAA domain-containing protein 2B (Homo sapiens, UniProt Q9ULI0); experiment: Binding affinity to human partial length ATAD2B (Q955 to R1082 residues) expressed in bacterial expression system by BROMOscan assay
Sequence of ATPase family AAA domain-containing protein 2B (Q9ULI0 whole entry, the tested form may be a part): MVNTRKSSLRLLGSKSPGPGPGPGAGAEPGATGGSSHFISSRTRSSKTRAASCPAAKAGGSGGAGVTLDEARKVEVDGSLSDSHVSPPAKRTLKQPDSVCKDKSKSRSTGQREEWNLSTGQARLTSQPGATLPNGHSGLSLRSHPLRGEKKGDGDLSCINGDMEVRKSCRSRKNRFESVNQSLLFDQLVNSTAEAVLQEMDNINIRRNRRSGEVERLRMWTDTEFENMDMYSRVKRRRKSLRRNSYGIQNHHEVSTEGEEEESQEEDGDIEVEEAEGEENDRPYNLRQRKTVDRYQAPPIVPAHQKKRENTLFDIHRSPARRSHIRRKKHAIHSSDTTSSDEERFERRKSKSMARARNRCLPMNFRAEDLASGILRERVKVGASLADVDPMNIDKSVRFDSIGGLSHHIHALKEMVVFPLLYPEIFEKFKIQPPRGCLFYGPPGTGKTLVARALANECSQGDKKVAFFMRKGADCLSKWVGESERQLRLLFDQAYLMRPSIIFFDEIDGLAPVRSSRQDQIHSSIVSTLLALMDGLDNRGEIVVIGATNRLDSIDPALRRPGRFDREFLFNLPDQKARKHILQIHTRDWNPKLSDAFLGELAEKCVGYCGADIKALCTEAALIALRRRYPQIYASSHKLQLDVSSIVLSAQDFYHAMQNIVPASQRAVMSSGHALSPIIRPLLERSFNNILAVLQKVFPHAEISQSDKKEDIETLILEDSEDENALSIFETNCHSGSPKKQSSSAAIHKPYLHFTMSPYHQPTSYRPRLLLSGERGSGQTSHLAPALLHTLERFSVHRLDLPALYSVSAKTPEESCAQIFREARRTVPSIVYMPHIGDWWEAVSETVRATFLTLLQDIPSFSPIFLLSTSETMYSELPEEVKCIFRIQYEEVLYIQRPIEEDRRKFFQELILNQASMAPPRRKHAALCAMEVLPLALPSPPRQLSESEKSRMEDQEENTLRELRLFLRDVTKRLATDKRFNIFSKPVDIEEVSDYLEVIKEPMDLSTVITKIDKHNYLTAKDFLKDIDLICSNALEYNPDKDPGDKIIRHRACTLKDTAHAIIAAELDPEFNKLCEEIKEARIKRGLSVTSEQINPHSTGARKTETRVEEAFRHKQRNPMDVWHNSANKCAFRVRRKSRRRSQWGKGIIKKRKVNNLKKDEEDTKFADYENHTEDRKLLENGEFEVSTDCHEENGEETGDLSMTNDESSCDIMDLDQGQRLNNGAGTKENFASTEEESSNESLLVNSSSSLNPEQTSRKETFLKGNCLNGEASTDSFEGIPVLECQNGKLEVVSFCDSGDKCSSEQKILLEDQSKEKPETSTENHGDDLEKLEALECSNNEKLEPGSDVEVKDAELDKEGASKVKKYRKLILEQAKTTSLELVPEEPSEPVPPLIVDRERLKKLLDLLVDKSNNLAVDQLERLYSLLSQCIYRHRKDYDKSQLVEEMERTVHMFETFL

MV4-11 [3] = experiment: Inhibition of BET bromodomain in human MV4-11 cells assessed as upregulation of p21 protein level after 24 hrs by Western blot method; assay type: cell-based
Summary of the method: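 MV4;11 cells were exposed to compound for 24 h and lysed in RIPA buffer with protease inhibitors. Lysates were separated on 4–20% SDS-PAGE, blotted to PVDF and probed for PARP, cleaved PARP and p21, with β-actin as loading control.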

SUM-159-PT = experiment: Cytotoxicity against human SUM159PT cells assessed as cell growth inhibition after 4 days by WST-8 assay; assay type: functional, cell-based; conditions: 96 h; summary of the method: as §1
[4] = Cmax in SCID mouse at 25 mg/kg, po by LC/MS method; assay type: ADME, organism-based; design: dose 25 mg/kg, route oral; conditions: in vivo
[5] = AUC (0 to t) in SCID mouse at 5 mg/kg, iv by LC/MS method; assay type: ADME, organism-based; conditions: in vivo
Summary of the method: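 Mouse plasma samples were stored at −80 °C. Drug levels were quantified by a validated LC–MS/MS method, and pharmacokinetic parameters were calculated by noncompartmental analysis.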

[6] = Half life in Sprague-Dawley rat at 5 mg/kg, iv by LC/MS method; assay type: ADME, organism-based; conditions: in vivo

For COc1cc2c(cc1-c1c(C)noc1C)[nH]c1nc(C)nc(-c3ccnc4ccccc34)c12, which IC50 (HBL-100) is on record?
Its IC50 is > 2000 nM.

What about the inhibition in vivo at 50 mg/kg (MV4-11 [1]) of the same molecule?
The inhibition in vivo at 50 mg/kg was > 80%.

What about the Kd [2] of the same molecule?
Its Kd is > 4000 nM.

What about the inhibition (MV4-11 [3]) of the same molecule?
Its inhibition is “Dose-dependent effect”.

What about the IC50 (SUM-159-PT) of the same molecule?
The IC50 was > 2000 nM.

And the Cmax [4]?
Its Cmax is 983 ng/mL.

What about the AUC(0-t) [5] of the same molecule?
Its AUC(0-t) is 3690 ng·h/mL.

And the half-life [6]?
The half-life was 2.4 h.
